MC4R ag barr: MC4R agonists recruiting beta-arrestin, primary screen, cell-based, luminescence, agonist arm of biased-ligand search; Melanocortin receptor 4 (Homo sapiens), P32245; U2OS MC4R beta-arrestin complementation; percent of melanotan II response, DMSO zero; activation, % at 8.9 µM; 0.98% of 360,000 active; AID 540308, 2011;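 active = activation above a per-plate cutoff, the mean activation of sample wells on that plate plus 3 SD, cut at about 8% in these data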
MC4R antag cAMP: MC4R antagonists of cAMP signaling, primary screen, cell-based, TR-FRET, antagonist arm of biased-ligand search; Melanocortin receptor 4 (Homo sapiens), P32245; MC4R-expressing cells, MTII-stimulated cAMP, LANCE TR-FRET; inhibition, % at 6.5 µM; 0.48% of 360,000 active; AID 540295, 2011;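 active = inhibition above its plate's cutoff, the mean of tested wells on that plate plus 3 SD, cut at about 29% in these data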;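 also: 0% = Melanotan II alone and 100% = Melanotan II plus saturating MCL0020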
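System: U2OS-MC4R stable cell line; Technique: Eu-cAMP/anti-cAMP TR-FRET, emission 671 nm; Repeats: single well per compound; Also added: Melanotan II; Dosing: one concentration, 6.5 µM nominal; Schedule: 30-min compound, 1-h challenge, 1-h detection, room temperature.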
MPTP block: mitochondrial permeability transition pore inhibitors, primary screen, biochemical, isolated mouse mitochondria, absorbance | inhibition, % at 10 µM | 1.4% of 360,000 active | Ca2+ swelling absorbance, 30 min;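 active = inhibition of 50% or more, scaled per plate between neutral and stimulator controls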;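 also: 0% = DMSO wells given calcium and 100% = 1 mM EGTA wells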
SMARCA2 activ: SMARCA2 (BRM) function activators, primary screen, cell-based, luminescence, high throughput; MG213 cells, MMTV-luciferase reporter, dexamethasone, overnight; activation, % at 9.1 µM; 1% of 370,000 active; in the data active = activation above about 7.8%;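 also: 0% = vehicle wells and 100% = reference activator wells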
ATG4B inh: ATG4B protease inhibitors, primary screen, biochemical, fluorescence, uHTS | inhibition, % at 8.33 µM | Cysteine protease ATG4B (Homo sapiens), Q9Y4P1 | 0.51% of 340,000 active | ATG4B cleavage of LC3-PLA2, NBD-HPC fluorescence, 1 h; in the data active = inhibition above about 40%
Target sequence (Q9Y4P1 whole entry, looked up): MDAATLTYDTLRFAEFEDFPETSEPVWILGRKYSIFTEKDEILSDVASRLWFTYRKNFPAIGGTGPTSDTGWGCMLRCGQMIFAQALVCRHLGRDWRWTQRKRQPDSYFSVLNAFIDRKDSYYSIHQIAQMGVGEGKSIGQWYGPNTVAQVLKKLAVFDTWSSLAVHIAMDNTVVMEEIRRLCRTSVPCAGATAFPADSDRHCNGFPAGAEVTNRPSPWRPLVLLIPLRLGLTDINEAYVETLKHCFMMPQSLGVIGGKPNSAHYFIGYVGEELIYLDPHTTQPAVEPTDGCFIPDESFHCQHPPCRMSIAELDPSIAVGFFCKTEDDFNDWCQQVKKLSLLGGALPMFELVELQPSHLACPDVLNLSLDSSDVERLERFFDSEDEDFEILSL
SMARCA2 conf: SMARCA2 (BRM) function activators, confirmation, cell-based, luminescence, triplicate; shares compounds with SMARCA2 activ; MG213 cells, MMTV-luciferase with dexamethasone, overnight; MG213 cells expressing E1A, Rb sequestered; DMSO wells 0%, reference activator 100%; activation, % at 9.1 µM; 30% of 3,500 active;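 active = activation above its plate's cutoff, the mean activation of tested wells plus 3 SD, cut at about 7.9% in these data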
GAL4-VP16 Luc: GAL4-VP16 luciferase reporter activation, counter-screen for SMARCA2 (BRM) activator project, cell-based, pG5luc, luminescence, high throughput. shares compounds with SMARCA2 activ. HEK293 GAL4-VP16 pG5luc reporter; scaled: DMSO wells 0%, SAHA wells 100%. activation, % at 9.1 µM. 41% of 3,500 active. AID 686939, 2013;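 active = activation above the solvent-only control well mean plus 3 SD, averaged across control plates, cut at about 5.2% in these data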
The depositor's hits bear a star; nt = not tested or not shown. Rows were chosen to be rich in hits. Some 4.1% of all compounds tested hit in one or more screens of this group.

SMILES	MC4R ag barr	MC4R antag cAMP	MPTP block	SMARCA2 activ	ATG4B inh	SMARCA2 conf	GAL4-VP16 Luc
O=S1(=O)CC(N2CC=CC2)CN1Cc1cn(Cc2cccc(C(F)(F)F)c2)nn1 (stereo unspecified)	nt	nt	0	-6	nt	nt	nt
COc1ccc(NC(=O)c2ccc(C)cc2)c(OC)c1	-1	13	1	14*	3	7	6.8*
O=C1N2Cc3ccccc3C2CS(=O)(=O)N1C1CCCC1 (stereo unspecified)	nt	nt	nt	0	nt	nt	nt
Cc1cccc(CNC(=O)c2cc(S(=O)(=O)N3CCOCC3)cn2C)c1	-2	10	0	14*	2	2	1
O=C(NN/C(=N/S(=O)(=O)c1ccc(Cl)cc1)c1ccccc1)c1cccc(Cl)c1	3	21	0	10.0*	4	10*	12*
COC(=O)[C@]12C[C@H](CC(=O)N3CCN(C(=O)c4ccco4)CC3)C(=O)N(Cc3ccco3)C1=C[C@H](C(C)(C)C)O[C@@H]2C	nt	nt	nt	-3	nt	nt	nt
Cc1cc(C)c2nc3nc(C)c(C)cc3c(N)c2c1	-2	-3	0	17*	-7	50*	0
C[C@H](O)[C@@H]1C(=O)N2CCc3c([nH]c4cccc(-c5ccccc5)c34)[C@@H]2C[C@@H]1N(C)C(=O)Nc1ccccc1	nt	nt	nt	-4	nt	nt	nt
Cc1cccn2c(=O)c(/C=C(\C#N)C(=O)NCc3ccco3)c(N3CCOCC3)nc12	-2	4	2	11*	0	1	1
CN(C)c1ccc(N=Nc2cccc(F)c2)cc1	-1	6	0	5	2	nt	nt
CCCS(=O)(=O)NC(=O)C1(C)CCN(C(=O)c2nc(C)oc2C)C1 (stereo unspecified)	0	10	-2	8.0*	nt	0	1
Cc1cc(OCC(=O)NC2CCCCC2)ccc1Cl	2	1	-1	-1	-7	nt	nt
CCCc1nc(N2CCOCC2)c(C#N)c2c1CCCC2	7	-3	1	-2	-7	nt	nt
COC(=O)c1ccc2nc(-c3cccc(Cl)c3)c(Cc3cccc(F)c3)n2c1	nt	nt	2	11*	nt	-4	2
Cn1c(CCN2CCCCC2)nc2cc(NC(=O)NC3CCCCC3)ccc21	-1	1	-1	4	-4	nt	nt
O=C(NCc1ccccc1)[C@@H]1CCCN1C(=O)[C@H]1CCCN1C(=O)C1CCCCC1	nt	nt	nt	0	nt	nt	nt
O=C(N[C@@H]1CC[C@H]2SC[C@H](C(=O)O)N2C1=O)OCC1c2ccccc2-c2ccccc21	nt	nt	nt	-3	nt	nt	nt
Cc1cccnc1N=O	nt	nt	nt	-4	nt	nt	nt
COc1ccccc1NS(=O)(=O)c1cc(NC(=O)c2[nH]c(C)c(C(C)=O)c2C)ccc1N1CCOCC1	-2	16	20	9.9*	-10	11*	6.0*
O=C(Nc1cccc2ccccc12)c1csc([C@@H]2C[C@H](O)[C@@H](CO)O2)n1	2	6	-2	-4	nt	nt	nt
Cc1cccc(CCNC(=O)c2cc(S(=O)(=O)N3CCOCC3)cn2C)c1	0	11	-1	-2	2	nt	nt
Cc1ccc(N=Cc2nc(-c3ccc(C)cc3)oc2O)cc1	8	-4	0	0	2	nt	nt
COC(=O)/C=C1\OC(C)c2ccccc21 (stereo unspecified)	nt	nt	nt	4	nt	nt	nt
c1ccc(-c2ccc(-c3nc(-c4cccnc4)no3)cc2)cc1	0	11	3	4	-24	nt	nt
CCCCCCCCN1C(=O)[C@@H](CC(=O)N2CCCCC2)C[C@@]2(C(=O)OC)C1=C[C@H](C1CCCC1)O[C@@H]2C	nt	nt	nt	-4	nt	nt	nt
SMILES	MC4R ag barr	MC4R antag cAMP	MPTP block	SMARCA2 activ	ATG4B inh	SMARCA2 conf	GAL4-VP16 Luc
O=C(NN=Cc1ccc(O)cc1)c1cc(-c2ccc(Cl)cc2)n[nH]1	nt	nt	nt	-1	nt	nt	nt
CCN1CCc2c(OCC(=O)N3CCC(C)CC3)cccc2C1=O	2	-6	-2	8.4*	2	-6	0
O=C(Nc1ccc(-c2nc3ccccc3[nH]2)cc1)c1cccc(N2C(=O)CCC2=O)c1	0	0	0	7	2	nt	nt
CN1CCc2c(C#N)c(N3CCOCC3)nc(NCC3CCCO3)c2C1 (stereo unspecified)	3	5	1	12*	-12	-3	0
CCOc1ccc(OCc2ccc(C(=O)Nc3ccc(Cl)cn3)o2)cc1	-1	-3	1	10*	10	4	3
CCOC(=O)c1csc(NC(=O)C2CCCN(S(=O)(=O)c3cccs3)C2)n1 (stereo unspecified)	nt	nt	nt	-5	nt	nt	nt
Cc1ccc(C)c(NS(=O)(=O)c2ccc3oc(=O)ccc3c2)c1	-1	7	1	-2	0	nt	nt
CNc1ccccc(-c2ccc3ccccc3n2)c1=O	-3	4	8	15*	-6	6	5.2*
COc1ccc2[nH]c(C)c(CCN3C(=O)C4CC=CCC4C3=O)c2c1 (stereo unspecified)	-1	-3	-2	9.1*	6	-4	-2
COC(=O)c1cc(S(=O)(=O)N2CCCC2=O)c(Cl)cc1Cl	-1	2	0	8.0*	-2	2	0
Cc1cc(C)cc(NC(=O)Nc2cnccn2)c1	-3	-4	-1	1	-3	nt	nt
O=S(=O)(/N=C(/NC(=S)Nc1ccccc1)c1ccccc1)c1ccc(Cl)cc1	-1	-2	1	8.8*	-8	9.2*	6.4*
O=C(Nc1nncs1)C1COc2ccccc2O1 (stereo unspecified)	3	-6	4	9.0*	-1	4	5
COc1ccc2c(c1)c1nc3n(c(=O)c1n2CC(=O)Nc1ccccc1)CCCS3	0	6	1	11*	5	1	0
Cc1ccc(S(=O)(=O)N2CCCCC2)cc1C(=O)NCCC1=CCCCC1	-2	9	1	1	-3	nt	nt
COc1ccc(NC(=O)c2ccc3[nH]c(=O)c(=O)[nH]c3c2)c(OC)c1	-2	7	0	0	-1	nt	nt
Cn1cccc1CC(=O)NNC(=S)Nc1ccccc1Cl	-2	1	0	8.3*	3	-2	4
COc1cccc(C(=O)Nc2ccc(C)cc2)c1	-2	6	-4	11*	-3	5	6.6*
CC(C)c1cc(C(=O)NCc2ccco2)no1	-1	-5	0	9.0*	-1	8	7.3*
COc1cccc(-c2cc(C(=O)N3CCCCCC3)no2)c1	0	-1	-1	1	8	nt	nt
CCOc1ccc(NC(=O)C(c2ccccn2)N(C(=O)CCl)c2ccc(OC)cc2)cc1 (stereo unspecified)	-2	-7	8	9.7*	1	8	4
